Data as given in ChEMBL document CHEMBL2010803, “Novel NSAID 1-acyl-4-cycloalkyl/arylsemicarbazides and 1-acyl-5-benzyloxy/hydroxy carbamoylcarbazides as potential anticancer agents and antioxidants” (Eur J Med Chem, 2012).
The source made the active and inactive calls. No cut-off for these calls is given here.

Experiments:
[1] = system: Respiratory syncytial virus; test: Antiviral activity against RSV infected in human cervix carcinoma cells assessed as inhibition of virus-induced cytopathic effect at 0.32 to 100 uM; assay type: functional, organism-based
Procedure, shortened: (§1)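 Confluent cell cultures were infected with 100 CCID50 of virus in the presence of test compound at 100, 40, 8, 1.6 and 0.32 μM. Cytopathic effect was scored once it was complete in untreated infected controls.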

Coxsackievirus B4 [2] = test: Antiviral activity against Coxsackievirus B4 infected in human cervix carcinoma cells assessed as inhibition of virus-induced cytopathic effect at 0.32 to 100 uM; assay type: functional, organism-based; procedure, shortened: as §1
L1210 = test: Cytostatic activity against mouse L1210 cells after 2 days by coulter counter analysis; assay type: functional, cell-based; conditions: L1210, 48 h
Procedure, shortened: (§2)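 300,000–500,000 cells/ml mixed 1:1 with compound dilutions and incubated at 37 °C for 2 days (L1210) or 3 days (CEM, HeLa). Cell number counted with a Coulter counter; HeLa trypsinized before counting.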

CCRF-CEM = test: Cytostatic activity against human CEM cells after 3 days by coulter counter analysis; assay type: functional, cell-based; conditions: 72 h; procedure, shortened: as §2
HCT-116 = test: Cytostatic activity against human HCT116 cells after 72 hrs by MTT assay; assay type: functional, cell-based; conditions: HCT-116, 72 h
Procedure, shortened: (§3)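 Monolayers in DMEM with 10% FBS, 2 mM L-glutamine and penicillin/streptomycin, 37 °C, 5% CO2. Seeded at 1–3 × 10^4 cells/ml, then compound added in tenfold dilutions (10⁻⁸–10⁻⁴ M) for 72 h. MTT read at 570 nm; percent growth taken against time-zero and untreated controls. IC50 by linear regression; quadruplicate, at least two experiments.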

MCF7 = test: Cytostatic activity against human MCF7 cells after 72 hrs by MTT assay; assay type: functional, cell-based; conditions: MCF7, 72 h; procedure, shortened: as §3
NCI-H460 = test: Cytostatic activity against human NCI-H460 cells after 72 hrs by MTT assay; assay type: functional, cell-based; conditions: NCI-H460, 72 h; procedure, shortened: as §3
HaCaT = test: Cytostatic activity against human HaCaT cells after 72 hrs by MTT assay; assay type: ADME, cell-based; procedure, shortened: as §3
Human alphaherpesvirus 1 = test: Antiviral activity against HSV1 KOS infected in human lung fibroblast assessed as inhibition of virus-induced cytopathic effect at 0.32 to 100 uM; assay type: functional, organism-based; procedure, shortened: as §1
Human alphaherpesvirus 2 = test: Antiviral activity against HSV2 G infected in human lung fibroblast assessed as inhibition of virus-induced cytopathic effect at 0.32 to 100 uM; assay type: functional, organism-based; conditions: strain G; procedure, shortened: as §1
Vaccinia virus = test: Antiviral activity against Vaccinia virus infected in human lung fibroblast assessed as inhibition of virus-induced cytopathic effect at 0.32 to 100 uM; assay type: functional, organism-based; conditions: Orthopoxvirus vaccinia
[3] = system: Vesicular stomatitis virus; test: Antiviral activity against VSV infected in human lung fibroblast assessed as inhibition of virus-induced cytopathic effect at 0.32 to 100 uM; assay type: functional, organism-based
Human respirovirus 3 = test: Antiviral activity against Parainfluenza virus 3 infected in african green monkey Vero cells assessed as inhibition of virus-induced cytopathic effect at 0.32 to 100 uM; assay type: functional, organism-based; procedure, shortened: as §1
[4] = system: Mammalian orthoreovirus 1; test: Antiviral activity against Reovirus-1 infected in african green monkey Vero cells assessed as inhibition of virus-induced cytopathic effect at 0.32 to 100 uM; assay type: functional, organism-based; procedure, shortened: as §1
Sindbis virus = test: Antiviral activity against Sindbis virus infected in african green monkey Vero cells assessed as inhibition of virus-induced cytopathic effect at 0.32 to 100 uM; assay type: functional, organism-based; procedure, shortened: as §1
Coxsackievirus B4 [5] = test: Antiviral activity against Coxsackievirus B4 infected in african green monkey Vero cells assessed as inhibition of virus-induced cytopathic effect at 0.32 to 100 uM; assay type: functional, organism-based; procedure, shortened: as §1
Punta Toro virus = test: Antiviral activity against Punta Toro virus infected in african green monkey Vero cells assessed as inhibition of virus-induced cytopathic effect at 0.32 to 100 uM; assay type: functional, organism-based; procedure, shortened: as §1
[6] = system: Vesicular stomatitis virus; test: Antiviral activity against Vesicular stomatitis virus infected in human cervix carcinoma cells assessed as inhibition of virus-induced cytopathic effect at 0.32 to 100 uM; assay type: functional, organism-based
Procedure, shortened: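 Confluent human cervix carcinoma (HeLa) cultures received 100 CCID50 of VSV together with the compound at 100, 40, 8, 1.6 or 0.32 μM. Cytopathicity was read at the point of full CPE in infected, untreated control wells.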

Felid alphaherpesvirus 1 = test: Antiviral activity against Feline herpesvirus infected in feline CRFK cells assessed as inhibition of virus-induced cytopathic effect at 0.32 to 100 uM; assay type: functional, organism-based; procedure, shortened: as §1
Feline coronavirus = test: Antiviral activity against Feline coronavirus infected in feline CRFK cells assessed as inhibition of virus-induced cytopathic effect at 0.32 to 100 uM; assay type: functional, organism-based; procedure, shortened: as §1
Influenza A virus [7] = test: Antiviral activity against Influenza A virus H1N1 infected in MDCK cells assessed as inhibition of virus-induced cytopathic effect at 0.32 to 100 uM; assay type: functional, organism-based
Procedure, shortened: (§4)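 Confluent MDCK monolayers were infected in the presence of the compound at 100, 40, 8, 1.6 and 0.32 μM. Viral cytopathicity was scored once it was complete in untreated infected control cultures.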

Influenza A virus [8] = test: Antiviral activity against Influenza A virus H3N2 infected in MDCK cells assessed as inhibition of virus-induced cytopathic effect at 0.32 to 100 uM; assay type: functional, organism-based; procedure, shortened: as §4
Influenza B virus = test: Antiviral activity against Influenza B virus infected in MDCK cells assessed as inhibition of virus-induced cytopathic effect at 0.32 to 100 uM; assay type: functional, organism-based; procedure, shortened: as §4
[9] = system: Human immunodeficiency virus 1; test: Antiviral activity against HIV1 3B infected in human CEM cells assessed as inhibition of virus-induced CEM giant cell formation at 0.32 to 100 uM after 4 days; assay type: functional, organism-based; conditions: CCRF-CEM
Procedure, shortened: (§5)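 CEM cells (~3 × 10^5 cells/cm³) exposed to 100 CCID50/ml of virus and seeded into wells holding compound dilutions. Incubated 4 days at 37 °C, then giant cell formation examined microscopically.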

[10] = system: Human immunodeficiency virus 2; test: Antiviral activity against HIV2 ROD infected in human CEM cells assessed as inhibition of virus-induced CEM giant cell formation at 0.32 to 100 uM after 4 days; assay type: functional, organism-based; conditions: ISOLATE ROD, CCRF-CEM; procedure, shortened: as §5
[11] = system: Radical scavenging activity; test: Antioxidant activity assessed as DPPH free radical scavenging activity at 100 uM after 20 mins by spectrophotometric analysis; assay type: functional
Procedure, shortened: (§6)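 0.05 mM DPPH in absolute ethanol mixed with an equal volume of compound in DMSO (final 100 μM). Shaken and left 20 or 60 min, then absorbance read at 517 nm and percent activity calculated. Three replicates, averaged.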

[12] = system: Radical scavenging activity; test: Antioxidant activity assessed as DPPH free radical scavenging activity at 100 uM after 60 mins by spectrophotometric analysis; assay type: functional; procedure, shortened: as §6
[13] = Antioxidant activity assessed as inhibition of AAPH-induced linoleic acid lipid peroxidation by measuring conjugated diene hydroperoxide level; assay type: functional; parameters: concentration or dose not given beside the values; conditions: dose or concentration not given here
Procedure, shortened: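 Linoleic acid sodium salt (10 μL of 16 mM) in 0.05 M phosphate buffer pH 7.4 at 37 °C. Oxidation started under air with 50 μL of 40 mM AAPH. Conjugated diene hydroperoxide formation followed as absorbance rise at 234 nm; control contains the same DMSO level. At least triplicate.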

Glycine max = test: Inhibition of soybean LOX assessed as conversion of sodium linoleate to 13- hydroperoxylinoleic acid at 100 uM
HeLa = test: Cytostatic activity against human HeLa cells after 3 days by coulter counter analysis; assay type: functional, cell-based; conditions: 72 h; procedure, shortened: as §2

SMILES	inhibition [1]	inhibition (Coxsackievirus B4 [2])	IC50 (L1210)	IC50 (CCRF-CEM)	IC50 (HCT-116)	IC50 (MCF7)	IC50 (NCI-H460)	inhibition (Human alphaherpesvirus 1)	inhibition (Human alphaherpesvirus 2)	inhibition (Vaccinia virus)	inhibition [3]	inhibition (Human respirovirus 3)	inhibition [4]	inhibition (Sindbis virus)	inhibition (Coxsackievirus B4 [5])	inhibition (Punta Toro virus)	inhibition [6]	inhibition (Felid alphaherpesvirus 1)	inhibition (Feline coronavirus)	inhibition (Influenza A virus [7])	further results
CC(C(=O)NNC(=O)NCC1CCCCC1)c1cccc(Oc2ccccc2)c1 (stereo not given)	inactive	inactive	22 µM	24 µM	15 µM	13 µM	19 µM	inactive	inactive	inactive	inactive	inactive	inactive	inactive	inactive	inactive	inactive	inactive	inactive	inactive	IC50 (HaCaT): 20 µM; inhibition (Influenza A virus [8]): inactive; inhibition (Influenza B virus): inactive; inhibition [9]: inactive; inhibition [10]: inactive; Activity [11]: 18%; Activity [12]: 21%; inhibition [13]: 64%; inhibition (Glycine max): 12%
O=c1[nH]cc(F)c(=O)[nH]1 [FLUOROURACIL]																					IC50 (HaCaT): 0.3 µM
CC(C(=O)NNC(=O)NO)c1cccc(Cc2ccccc2)c1 (stereo not given)	inactive	inactive	113 µM	155 µM	> 100 µM	> 100 µM	> 100 µM	inactive	inactive	inactive	inactive	inactive	inactive	inactive	inactive	inactive	inactive	inactive	inactive	inactive	IC50 (HeLa): 176 µM; inhibition (Influenza A virus [8]): inactive; inhibition (Influenza B virus): inactive; inhibition [9]: inactive; inhibition [10]: inactive; Activity [11]: 36%; Activity [12]: 59%; inhibition [13]: 8%; inhibition (Glycine max): 8%
CC(C)Cc1ccc(C(C)C(=O)NNC(=O)NCC2CCCCC2)cc1 (stereo not given)	inactive	inactive	44 µM	26 µM	21 µM	13 µM	29 µM	inactive	inactive	inactive	inactive	inactive	inactive	inactive	inactive	inactive	inactive	inactive	inactive	inactive	IC50 (HeLa): 142 µM; inhibition (Influenza A virus [8]): inactive; inhibition (Influenza B virus): inactive; inhibition [9]: inactive; inhibition [10]: inactive; Activity [11]: 3%; Activity [12]: 6%; inhibition [13]: 16%; inhibition (Glycine max): 25%
CC(C(=O)NNC(=O)NOCc1ccccc1)c1cccc(Oc2ccccc2)c1 (stereo not given)	inactive	inactive	84 µM	91 µM	76 µM	81 µM	> 100 µM	inactive	inactive	inactive	inactive	inactive	inactive	inactive	inactive	inactive	inactive	inactive	inactive	inactive	IC50 (HeLa): 76 µM; inhibition (Influenza A virus [8]): inactive; inhibition (Influenza B virus): inactive; inhibition [9]: inactive; inhibition [10]: inactive; Activity [11]: inactive; Activity [12]: inactive; inhibition [13]: 8%; inhibition (Glycine max): 6%
CC(C(=O)NNC(=O)NO)c1cccc(Oc2ccccc2)c1 (stereo not given)	inactive	inactive	125 µM	183 µM	> 100 µM	> 100 µM	> 100 µM	inactive	inactive	inactive	inactive	inactive	inactive	inactive	inactive	inactive	inactive	inactive	inactive	inactive	IC50 (HeLa): ≥ 250 µM; inhibition (Influenza A virus [8]): inactive; inhibition (Influenza B virus): inactive; inhibition [9]: inactive; inhibition [10]: inactive; Activity [11]: 39%; Activity [12]: 66%; inhibition [13]: 22%; inhibition (Glycine max): 3%
CC(C)Cc1ccc(C(C)C(=O)NNC(=O)NOCc2ccccc2)cc1 (stereo not given)	inactive	inactive	192 µM	≥ 250 µM	76 µM	50 µM	> 100 µM	inactive	inactive	inactive	inactive	inactive	inactive	inactive	inactive	inactive	inactive	inactive	inactive	inactive	IC50 (HeLa): 178 µM; inhibition (Influenza A virus [8]): inactive; inhibition (Influenza B virus): inactive; inhibition [9]: inactive; inhibition [10]: inactive; Activity [11]: inactive; Activity [12]: inactive; inhibition [13]: 100%; inhibition (Glycine max): inactive
